{"data": "Results gathered from unrelated publications", "GLP1R": "Glucagon-like peptide 1 receptor (GLP1R, Homo sapiens, UniProt P43220)", "Cnr1": "Cannabinoid receptor 1 (Cnr1, Mus musculus, UniProt P47746)", "DRD3": "D(3) dopamine receptor (DRD3, Homo sapiens, UniProt P35462)", "note": "Protocols differ between the studies behind these lines. pEC50, pIC50, pKi: −log10 of the molar value."}
{"Compound": "CC[C@H](C)[C@H](NC(=O)[C@H](CC(C)C)NC(=O)[C@H](Cc1c[nH]c2ccccc12)NC(=O)[C@H](CC(=O)O)NC(=O)[C@@H](NC(=O)[C@H](Cc1ccccc1)NC(=O)[C@H](CCC(=O)O)NC(=O)[C@H](CCCCN)NC(=O)[C@H](C)NC(=O)[C@H](C)NC(=O)[C@H](CCCCN)NC(=O)[C@H](CCC(=O)O)NC(=O)[C@H](CC(=O)O)NC(=O)[C@H](CC(C)C)NC(=O)[C@H](Cc1c[nH]cn1)NC(=O)[C@H](CCC(N)=O)NC(=O)[C@@H](NC(=O)[C@@H](NC(=O)[C@H](CC(=O)O)NC(=O)[C@H](CO)NC(=O)[C@@H](NC(=O)[C@H](Cc1ccccc1)NC(=O)[C@@H](NC(=O)CNC(=O)[C@H](CCC(=O)O)NC(=O)[C@H](C)NC(=O)[C@@H](N)Cc1c[nH]cn1)[C@@H](C)O)[C@@H](C)O)C(C)C)[C@@H](C)O)[C@@H](C)CC)C(=O)N[C@@H](CC(N)=O)C(=O)NCC(=O)NCC(=O)N1CCC[C@H]1C(=O)O", "target": "GLP1R", "observed": "reporter gene", "mode": "agonist", "technique": "luciferase", "quantity": "pEC50", "result": 9.35}
{"Compound": "O=C(Nc1cccc(-c2ccn3c(CC4CC4)nnc3c2C(F)(F)F)c1)c1ccc(S(=O)(=O)F)cc1", "target": "Metabotropic glutamate receptor 5 (GRM5, Homo sapiens, UniProt P41594)", "observed": "calcium signal", "mode": "agonist", "quantity": "pEC50", "result": "< 4.30"}
{"Compound": "C[C@H]1COCCN1c1nc(NCc2cccnc2C(F)(F)F)c2cccnc2n1", "target": "A-type voltage-gated potassium channel KCND3 (KCND3, Homo sapiens, UniProt Q9UK17)", "observed": "ion current", "mode": "inhibitor", "quantity": "pIC50", "result": "< 4.48"}
{"Compound": "CSCC[C@H](NC(=O)[C@H](CCC(=O)O)NC(=O)[C@@H]1CCCN1C(=O)[C@@H](NC(=O)[C@@H]1CCCN1)[C@@H](C)O)C(=O)N[C@@H](CCCNC(=N)N)C(=O)N[C@@H](CCC(=O)O)C(=O)N[C@@H](CCCCN)C(=O)N[C@@H](CC(C)C)C(=O)N[C@H]1CSSC[C@@H]2NC(=O)[C@@H](NC(=O)[C@H](CC(C)C)NC(=O)[C@@H](NC(=O)[C@H](CCC(N)=O)NC(=O)[C@H](CC(C)C)NC(=O)[C@H](CC(=O)O)NC(=O)[C@@H]3CCC(=O)N3)[C@@H](C)O)CSSC[C@H](NC(=O)CNC(=O)[C@H](CO)NC(=O)[C@H](CC(C)C)NC2=O)C(=O)N[C@@H]([C@@H](C)O)C(=O)N[C@@H](CCC(N)=O)C(=O)N[C@@H](CCC(N)=O)C(=O)N[C@@H](CC(=O)O)C(=O)N[C@@H](CC(C)C)C(=O)N[C@@H](CC(C)C)C(=O)N[C@@H]([C@@H](C)O)C(=O)N[C@@H](CC(C)C)C(=O)N[C@H](C(=O)N2CCC[C@H]2C(=O)N[C@@H](Cc2ccc(O)cc2)C(=O)O)CSSC[C@@H](C(=O)NCC(=O)NCC(=O)N2CCC[C@H]2C(=O)N[C@@H](CCCNC(=N)N)C(=O)N[C@@H](Cc2c[nH]c3ccccc23)C(=O)N[C@@H](CO)C(=O)N[C@H](C(=O)N[C@@H](CCC(=O)O)C(=O)N[C@@H](C)C(=O)O)[C@@H](C)O)NC(=O)[C@H](C(C)C)NC(=O)[C@H](CCCNC(=N)N)NC(=O)[C@H](C(C)C)NC(=O)[C@H](CC(C)C)NC(=O)[C@H](C)NC(=O)[C@H](CCCNC(=N)N)NC(=O)[C@H](C(C)C)NC(=O)[C@H](Cc2ccccc2)NC(=O)[C@H](Cc2c[nH]cn2)NC(=O)[C@H](Cc2c[nH]cn2)NC(=O)CNC1=O", "target": "Relaxin receptor 2 (RXFP2, Homo sapiens, UniProt Q8WXD0)", "observed": "ligand displacement in cells", "quantity": "pKi", "result": 8.44}
{"Compound": "CC[C@H](C)[C@H](NC(=O)[C@H](CO)NC(=O)[C@H](CC(=O)O)NC(=O)[C@H](CC(C)C)NC(=O)[C@@H](NC(=O)[C@H](CCCCN)NC(=O)[C@H](CC(N)=O)NC(=O)[C@@H](NC(=O)[C@H](CC(=O)O)NC(=O)[C@H](CO)NC(=O)[C@@H](NC(=O)[C@H](Cc1ccccc1)NC(=O)[C@H](CO)NC(=O)CNC(=O)[C@H](CC(=O)O)NC(=O)[C@@H](NC(=O)[C@@H](N)Cc1c[nH]cn1)C(C)C)[C@@H](C)O)C(C)C)C(C)C)C(=O)N[C@@H](C)C(=O)N[C@@H](C)C(=O)N[C@@H](CCCCN)C(=O)N[C@@H](CCC(=O)O)C(=O)N[C@@H](Cc1ccc(O)cc1)C(=O)N[C@@H](CC(C)C)C(=O)N[C@@H](CCC(N)=O)C(=O)N[C@@H](Cc1c[nH]c2ccccc12)C(=O)N[C@H](C(=O)N[C@@H](CCSC)C(=O)N[C@@H](CC(N)=O)C(=O)N[C@@H](CO)C(=O)N[C@@H](CCCCN)C(=O)N[C@@H](C)C(=O)N[C@@H](CO)C(=O)NCC(=O)O)C(C)C", "target": "GLP1R", "observed": "reporter gene", "mode": "agonist", "technique": "luciferase", "quantity": "pEC50", "result": 8.44}
{"Compound": "CCCc1cc2cc(-n3nc(C)c4c3CC(C)(C)CC4=O)cc(N[C@H]3CC[C@H](O)CC3)c2c(=O)[nH]1", "target": "Heat shock protein 75 kDa, mitochondrial (TRAP1, Homo sapiens, UniProt Q12931)", "observed": "ligand displacement", "technique": "FP", "quantity": "pIC50", "result": "< 4.30"}
{"Compound": "CC(C)[C@@H]1NC(=O)[C@H](CO)NC(=O)[C@H](CO)NC(=O)[C@H](CO)N(C)C(=O)[C@H](CC(=O)O)NC(=O)[C@H](CO)NC(=O)[C@H](Cc2ccccc2)NC(=O)CSC[C@@H](C(=O)NCC(N)=O)NC(=O)[C@H](CC(N)=O)NC(=O)[C@H](CCCNC(=N)N)NC(=O)[C@H](Cc2ccc(-c3ccccc3)cc2)NC(=O)[C@H](Cc2ccc(-c3ccccc3)cc2)NC(=O)[C@H](CC(N)=O)NC(=O)[C@@H]2CCCN2C1=O", "target": "Protein Mdm4 (MDM4, Homo sapiens, UniProt O15151)", "observed": "ligand displacement", "technique": "TR-FRET", "quantity": "pKi", "result": 6.13}
{"Compound": "CC(C)C[C@H](NC(=O)[C@H](Cc1ccc(O)cc1)NC(=O)[C@H](CO)NC(=O)[C@H](CO)NC(=O)[C@@H](NC(=O)[C@H](CC(=O)O)NC(=O)[C@H](CO)NC(=O)[C@@H](NC(=O)[C@H](Cc1ccc(O)cc1)NC(=O)[C@@H](NC(=O)CNC(=O)[C@H](CC(=O)O)NC(=O)[C@H](C)NC(=O)[C@@H](N)Cc1c[nH]cn1)[C@@H](C)O)[C@@H](C)O)C(C)C)C(=O)N[C@@H](CCC(N)=O)C(=O)N[C@@H](CC(=O)O)C(=O)N[C@@H](CCC(N)=O)C(=O)N[C@@H](C)C(=O)N[C@@H](C)C(=O)N[C@@H](CCCCN)C(=O)N[C@@H](CCC(=O)O)C(=O)N[C@@H](Cc1ccccc1)C(=O)N[C@H](C(=O)N[C@@H](CO)C(=O)N[C@@H](Cc1c[nH]c2ccccc12)C(=O)N[C@@H](CC(C)C)C(=O)N[C@@H](CCCCN)C(=O)N[C@H](C(=O)NCC(=O)N[C@@H](CCCNC(=N)N)C(=O)NCC(=O)O)[C@@H](C)O)C(C)C", "target": "GLP1R", "observed": "reporter gene", "mode": "agonist", "technique": "luciferase", "quantity": "pEC50", "result": 9.36}
{"Compound": "O=C(O)[C@H]1O[C@@H](Oc2cc(O)cc(/C=C/c3ccc(O)cc3)c2)[C@H](O)[C@@H](O)[C@@H]1O", "target": "Cnr1", "observed": "ligand displacement", "technique": "radioligand", "notes": "cell membranes", "quantity": "pKi", "result": "< 4.00"}
{"Compound": "COc1cc(N)c(Cl)cc1C(=O)NC1CCN(CCCOc2ccc(F)cc2)CC1OC (centres unmarked)", "target": "DRD3", "observed": "ligand displacement", "technique": "radioligand", "quantity": "pIC50", "result": 5.20}
{"Compound": "Cc1cc(O)cc(C)c1C[C@H](N)C(=O)N[C@H](C)C(=O)NCC(=O)N[C@@H](Cc1ccc(Cl)cc1)C(=O)N(C)CCC[C@@]1(c2ccc(F)cc2)OCc2cc(C#N)ccc21", "target": "DRD3", "observed": "ligand displacement", "technique": "radioligand", "quantity": "pKi", "result": 6.05}
{"Compound": "C/C(N)=N\\C(=N/S(=O)(=O)c1ccc(C(F)(F)F)cc1)N1C[C@H](c2ccccc2)C(c2ccc(Cl)cc2)=N1", "target": "Cnr1", "observed": "ligand displacement", "technique": "radioligand", "notes": "cell membranes", "quantity": "pKi", "result": 8.64}
{"Compound": "CC(C)(O)[C@@H](Nc1nc(Cl)nc2c1ncn2[C@H]1[C@H](O)[C@H](O)[C@]2(CO)C[C@H]12)C1CC1", "target": "DRD3", "observed": "ligand displacement", "technique": "radioligand", "quantity": "pKi", "result": 5.87}
{"Compound": "CO[C@H]1C[C@H](O[C@H]2[C@H](C)O[C@@H](O[C@@H]3/C(C)=C/C[C@@H]4C[C@@H](C[C@]5(C=C[C@H](C)[C@@H](C6CCCCC6)O5)O4)OC(=O)[C@@H]4C=C(C)[C@@H](O)[C@H]5OC/C(=C\\C=C\\[C@@H]3C)[C@]54O)C[C@@H]2OC)O[C@@H](C)[C@@H]1O", "target": "Nuclear receptor subfamily 1 group I member 3 (Homo sapiens, UniProt Q14994)", "observed": "reporter gene", "mode": "antagonist", "quantity": "pIC50", "result": 4.36}
